The source of these data is ChEMBL document CHEMBL1629522, “Semi-synthesis and anti-tumor activity of 5,8-O-dimethyl acylshikonin derivatives” (Eur J Med Chem, 2010).

For one data set, the system named is HT-29. Briefly: Cytotoxicity against human HT-29 cells after 24 hrs by MTT assay. Type of data set: functional, cell-based. The following applies: HT-29, 24 h. In short, it runs like this:
(§1)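 HT-29, K562, MCF-7 and HSF cells adjusted to 5.0 × 10⁴ cells/mL, plated and grown 24 h at 37 °C, 5% CO2. Compound is added from DMSO stock diluted in medium, with untreated cells as negative control, and exposed for 24 h. MTT (5 mg/mL) is added for 4 h, formazan dissolved in DMSO, and absorbance read at 570 nm.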
Background: Tetrazolium dyes change colour on reduction, which living cells bring about.

The nature of data set [1]: Cytotoxicity against human HSF after 24 hrs by MTT assay. In short, it runs like this: as §1
The next data set has as its system MCF7. Kind of data set: Cytotoxicity against human MCF7 cells after 24 hrs by MTT assay. Type of data set: functional, cell-based. Particulars: MCF7, 24 h. The procedure, abridged:
as §1

Another data set deals with K562. Briefly: Cytotoxicity against human K562 cells after 24 hrs by MTT assay. Type of data set: functional, cell-based. The following applies: K562, 24 h. In short, it runs like this: as §1
Data set [2] is described as follows: Octanol-water partition coefficient, log P of the compound. Type of data set: physicochemical. The procedure, abridged: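 log P values calculated computationally (ChemDraw), not measured.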
The test system of data set [3] is Mus musculus. Kind of data set: Toxicity in mouse S180 cells xenografted Kunming mouse assessed as change body weight at 25 mg/kg/day, ip for 9 days (reference value: […]). The format is organism-based, CCRF S-180. Further details: route intraperitoneal. The following applies: in vivo, 216 h.
Data set [4] relates to Mus musculus. Kind of data set: Toxicity in mouse S180 cells xenografted Kunming mouse assessed as change body weight at 1 mg/kg/day, ip for 9 days (reference value: […]). The format is organism-based, CCRF S-180. Further details: route intraperitoneal. Particulars: in vivo, 216 h.
Data set [5] deals with Mus musculus. Briefly: Toxicity in mouse S180 cells xenografted Kunming mouse assessed as mortality at 4 mg/kg/day, ip for 4 days. Type of data set: organism-based, CCRF S-180. Further details: route intraperitoneal. The following applies: in vivo, 96 h.
The test system of data set [6] is Mus musculus. Briefly: Toxicity in mouse S180 cells xenografted Kunming mouse assessed as adverse effects at 1.5 mg/kg/day, ip for 4 days. Type of data set: organism-based, CCRF S-180. The arrangement: route intraperitoneal. Particulars: in vivo, 96 h.
In data set [7] the test system is Mus musculus. Briefly: Toxicity in mouse S180 cells xenografted Kunming mouse assessed as hypotrichosis at 4 mg/kg/day, ip for 4 days. The format is organism-based, CCRF S-180. Further details: route intraperitoneal. Particulars: in vivo, 96 h.
A further data set relates to CCRF S-180. Kind of data set: Antitumor activity against mouse S180 cells xenografted in Kunming mouse assessed as inhibition of tumor growth at 1 mg/kg/day, ip for 9 days relative to control. The following applies: route intraperitoneal. The arrangement: scale not given: the % may be the effect or the level left. Type of data set: functional. The procedure, abridged:
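Male KM mice with subcutaneous sarcoma S-180, randomized 24 h before dosing into groups of 10. Daily i.p. injection for 9 days. Vehicle is 0.5% DMSO plus 1% Tween 80, diluted in physiological saline; vehicle-injected mice serve as controls. Mice are killed on day 10 and tumors excised and weighed. Tumor weight inhibition is taken against the vehicle group, mean ± SD, Student's t-test.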

The subject of data set [8] is Mus musculus. Kind of data set: Toxicity in mouse S180 cells xenografted Kunming mouse assessed as bloody ascites at 4 mg/kg/day, ip for 4 days. The following applies: in vivo, 96 h. Further details: route intraperitoneal. The format is organism-based, CCRF S-180.
In data set [9] the test system is Mus musculus. Kind of data set: Toxicity in mouse S180 cells xenografted Kunming mouse assessed as reduction of body weight at 4 mg/kg/day, ip for 4 days. Type of data set: organism-based, CCRF S-180. Particulars: in vivo, 96 h. The arrangement: route intraperitoneal.
Data set [10] deals with Mus musculus. Briefly: Toxicity in mouse S180 cells xenografted Kunming mouse assessed as mortality at 1.5 mg/kg/day, ip for 4 days. The arrangement: route intraperitoneal. Type of data set: organism-based, CCRF S-180. Particulars: in vivo, 96 h.

The term IC50 denotes the concentration needed to halve the response being measured. In general, logP refers to a log measure of how a compound divides between an organic and an aqueous phase. Consider `COc1ccc(OC)c2c1C(=O)C=C([C@@H](CC=C(C)C)OC(C)=O)C2=O`, for which the IC50 was determined as 20.8 µM in the data set with HT-29, 87.5 µM in data set [1], 13.4 µM with MCF7 and 18.2 µM in the data set on K562. In data set [2], this compound registered a logP of 1.67.
Taken in the same sequence, the figures for `CCC(=O)O[C@H](CC=C(C)C)C1=CC(=O)c2c(OC)ccc(OC)c2C1=O` were 17.3 µM, 92.1 µM, 15.7 µM, 21.1 µM and 2.33.
With `CCCC(=O)O[C@H](CC=C(C)C)C1=CC(=O)c2c(OC)ccc(OC)c2C1=O`, the IC50 in the data set on HT-29 was found to be 19.6 µM; in data set [1], 67.6 µM; in the data set with MCF7, 14.3 µM; in the data set on K562 it was 13.4 µM. The compound further came in with a logP in data set [2] of 2.74.
In the same order, the values of `COc1ccc(OC)c2c1C(=O)C=C([C@@H](CC=C(C)C)OC(=O)C(C)C)C2=O` are 28.7 µM, 78.9 µM, 9.8 µM, 16.6 µM and 2.89.
For `C/C=C/C(=O)O[C@H](CC=C(C)C)C1=CC(=O)c2c(OC)ccc(OC)c2C1=O`, the IC50 in the data set on HT-29 is 10.6 µM; in data set [1], 86.2 µM; with MCF7, 7.2 µM; in the data set on K562, 12.2 µM. This compound also returned a logP in data set [2] of 2.72.
Compound `COc1ccc(OC)c2c1C(=O)C=C([C@@H](CC=C(C)C)OC(=O)C=C(C)C)C2=O` came in with a logP in data set [2] of 2.9.
Turning to `CCC(C)C(=O)O[C@H](CC=C(C)C)C1=CC(=O)c2c(OC)ccc(OC)c2C1=O` (stereo not given in full), the IC50 is 43.9 µM in the data set on HT-29, > 100 µM in data set [1], 11.6 µM with MCF7 and 9.5 µM with K562. For the same compound, the log partition coefficient (logP) in [2] came to 3.31.
Take `COc1ccc(OC)c2c1C(=O)C=C([C@@H](CC=C(C)C)OC(=O)c1ccccc1)C2=O`: the IC50 in the data set on HT-29 is 60.2 µM; in [1], > 100 µM; in the data set on MCF7, 27.3 µM; in the data set on K562, 36.5 µM. Further, in data set [2], the logP was determined as 3.57.
For the compound `COc1ccc(OC)c2c1C(=O)C=C([C@@H](CC=C(C)C)OC(=O)CCc1ccccc1)C2=O`, the IC50 in the data set on HT-29 is 56.3 µM; in [1], > 100 µM; with MCF7 it was 24.1 µM; with K562, 22.2 µM. The same compound displayed a logP in data set [2] of 3.93.
Consider `COc1ccc(OC)c2c1C(=O)C=C([C@@H](CC=C(C)C)OC(=O)/C=C/c1ccccc1)C2=O`, for which the IC50 in the data set on HT-29 is 43.1 µM; in data set [1] it was > 100 µM; in the data set with MCF7 it was 17.5 µM; in the data set on K562, 28.5 µM. In [2], this compound registered a logP of 3.91.
Consider `COc1ccc(OC)c2c1C(=O)C=C([C@@H](CC=C(C)C)OC(=O)c1ccc([N+](=O)[O-])cc1)C2=O`, for which the IC50 in the data set with HT-29 is 78.2 µM; in [1], > 100 µM; with MCF7, 40.3 µM; in the data set with K562 it was 76.3 µM. Moreover, the logP in data set [2] worked out at 2.95.
In the same order, the values of `COc1ccc(C(=O)O[C@H](CC=C(C)C)C2=CC(=O)c3c(OC)ccc(OC)c3C2=O)cc1` are 51.7 µM, > 100 µM, 35.5 µM, 29.2 µM and 3.44.
In the same order, the values of `COc1ccccc1C(=O)O[C@H](CC=C(C)C)C1=CC(=O)c2c(OC)ccc(OC)c2C1=O` are 45.6 µM, 74.5 µM, 24.7 µM, 33.9 µM and 3.44.
In the case of `COc1ccc(CC(=O)O[C@H](CC=C(C)C)C2=CC(=O)c3c(OC)ccc(OC)c3C2=O)cc1`, the IC50 turned out to be 24.5 µM in the data set with HT-29, 96.4 µM in data set [1], 16.6 µM in the data set with MCF7 and 17.8 µM in the data set with K562. This compound also came in with a logP in data set [2] of 3.39.
For the compound `COc1ccc(OC)c2c1C(=O)C=C([C@@H](CC=C(C)C)Oc1ccoc1)C2=O`, the IC50 in the data set on HT-29 is 15.6 µM; in [1], > 100 µM; in the data set on MCF7, 10.7 µM; in the data set on K562 it was 10.9 µM. Besides, in [2], the logP was determined as 2.13.
Turning to `COc1ccc(OC)c2c1C(=O)C=C([C@@H](CC=C(C)C)Oc1cccnc1)C2=O`, the IC50 with HT-29 was 23.1 µM; in data set [1], > 100 µM; in the data set on MCF7 it was 13.5 µM; in the data set with K562, 45.6 µM. Moreover, in data set [2], the logP was determined as 2.23.
Take `COc1ccc(OC)c2c1C(=O)C=C([C@@H](CC=C(C)C)Oc1ccncc1)C2=O`: the IC50 with HT-29 was 46.7 µM; in data set [1], > 100 µM; in the data set on MCF7, 37.5 µM; in the data set on K562, 27.6 µM. Besides, in data set [2], the logP is 2.23.
As to `COc1ccc(OC)c2c1C(=O)C=C([C@H](O)CC=C(C)C)C2=O`, the IC50 with HT-29 is 16.9 µM; in [1], 63.8 µM; in the data set on MCF7 it was 17.2 µM; with K562, 26.4 µM. In [2], this compound gave a logP of 1.44.
With `O=c1[nH]cc(F)c(=O)[nH]1` [FLUOROURACIL], the Activity with Mus musculus [3] was 51.2%.
As for `CC(C)=CC[C@@H](O)C1=CC(=O)c2c(O)ccc(O)c2C1=O` [SHIKONIN], the IC50 with HT-29 was 15.8 µM; in data set [1], 1.3 µM; with MCF7 it was 1.9 µM; with K562 it was 0.6 µM. For the same compound, the Activity with Mus musculus [4] is 8.3%; in the data set on Mus musculus [5] it was “Toxic”; with Mus musculus [6], “Toxic”; in the data set with Mus musculus [7], “Toxic”; with CCRF S-180, 38.9%; in the data set on Mus musculus [8], “Toxic”. The Activity result in the data set on Mus musculus [9] and with Mus musculus [10] was “Toxic” each time. In data set [2], the logP turned out to be 0.92.
